Results gathered from unrelated publications.
Cell line: MCF7
Observed: cell growth or viability

With COC(=O)[C@]1(O)C[C@@H](O)[C@@H](O)[C@H](OC(=O)/C=C/c2ccc(O)c(O)c2)C1 the IC50 was 10.2 µM (WST-1).
C=C(C)[C@H](CC=C(C)C)Cc1c(O)cc(OC)c(C(=O)/C=C/c2ccc(O)cc2O)c1O gave an IC50 of 23 µM (MTT).
With COc1cc2c(OC)nc3c4cc5c(cc4cc(OCCN4CCC(N6CCCCC6)CC4)c3c2cc1OC)OCO5 the GI50 was 12 µM (MTT).
CC1(C)CC[C@]2(C)CC[C@]3(C)[C@H]4CC=C5[C@@H](CC[C@H](O)C5(C)C)[C@]4(C)CC[C@@]3(C)[C@@H]2C1 has an IC50 of 28.4 µM (WST-1).
COc1cc2c(OC)nc3c4cc5c(cc4cc(OC(C)=O)c3c2cc1OC)OCO5 has a GI50 of 4.5 µM (MTT).
The CC50 of O=c1[nH]cc(F)c(=O)[nH]1 is reported as 641 µM (crystal violet; 72 h).
The IC50 of COc1cc(O)c(CC=C(C)C)c2c1C(=O)CC(c1ccc(O)cc1)O2 (stereo not drawn) is reported as > 100 µM (MTT; 48 h).
COc1cccc2c1C(=O)c1c(O)c3c(c(O)c1C2=O)C[C@@](O)(C(=O)CO)C[C@@H]3O[C@H]1C[C@H](N)[C@H](O)[C@H](C)O1 gave a viability of 11.8% (MTT; 10 µM; 24 h).
For CC(C)(C)CC(C)(C)Nc1c(-c2cccnc2)nc2ncccn12, the viability was 93.9% (MTT; 25 µM; 48 h).
COc1cccc2c1C(=O)c1c(O)c3c(c(O)c1C2=O)C[C@@](O)(C(=O)CO)C[C@@H]3O[C@H]1C[C@H](N)[C@H](O)[C@H](C)O1 gave an IC50 of 0.8 µM (MTT; 48 h).
C/C=C(/C)C(=O)O[C@@H]1[C@H](OC(C)=O)c2c(ccc3ccc(=O)oc23)OC1(C)C gave an IC50 of 39.1 µM (WST-1).
With COc1ccc(-c2nc3ncccn3c2NC(C)(C)CC(C)(C)C)cc1O the viability was 65.3% (MTT; 25 µM; 48 h).
For O=C(Nc1ccccc1OS(=O)(=O)c1ccc(F)cc1)c1ccc2ncccc2c1, the viability was 85.6% (MTT; 100 µM; 24 h).
For C=C(C)[C@H](CC=C(C)C)Cc1c(O)cc(O)c2c1O[C@H](c1ccccc1O)CC2=O, the IC50 was 21.3 µM (MTT; 48 h).
CC(C)(C)CC(C)(C)Nc1c(-c2cccc(C#N)c2)nc2ncccn12 gave a viability of 73.6% (MTT; 25 µM; 48 h).
